Screening results as filed in PubChem.
ABCG2 block: ABCG2 efflux pump inhibitors, primary screen, multiplex with ABCB1, IgMXP3 cells, flow cytometry; Broad substrate specificity ATP-binding cassette transporter ABCG2 (Homo sapiens), Q9UNQ0; JC-1 efflux; inhibition, % at 6.6 µM; 190,000 compounds, 0.1% hits;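 active means inhibition above 80%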;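 further: 0% = DMSO and 100% = nicardipine control wells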
Target sequence (Q9UNQ0 whole entry, looked up): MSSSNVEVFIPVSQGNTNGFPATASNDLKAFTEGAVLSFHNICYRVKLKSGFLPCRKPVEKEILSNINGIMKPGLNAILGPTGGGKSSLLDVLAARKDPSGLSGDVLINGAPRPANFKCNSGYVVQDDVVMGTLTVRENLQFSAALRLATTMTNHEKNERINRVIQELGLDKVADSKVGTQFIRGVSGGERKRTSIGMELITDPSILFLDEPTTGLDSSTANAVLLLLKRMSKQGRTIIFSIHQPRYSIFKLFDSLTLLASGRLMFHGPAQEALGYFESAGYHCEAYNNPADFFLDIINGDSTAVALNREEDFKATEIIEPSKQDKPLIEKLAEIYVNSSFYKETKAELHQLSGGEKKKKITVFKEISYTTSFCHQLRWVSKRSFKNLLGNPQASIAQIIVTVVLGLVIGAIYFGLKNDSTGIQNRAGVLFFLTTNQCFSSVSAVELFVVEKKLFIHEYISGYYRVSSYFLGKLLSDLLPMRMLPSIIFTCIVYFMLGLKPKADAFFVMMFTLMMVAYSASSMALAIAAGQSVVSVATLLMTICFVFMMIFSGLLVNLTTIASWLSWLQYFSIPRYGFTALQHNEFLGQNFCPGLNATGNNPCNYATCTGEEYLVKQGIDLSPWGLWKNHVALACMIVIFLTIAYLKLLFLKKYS
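Assay system – ABCG2 IgMXP3 and barcoded ABCB1 CCRF-Adr cell mix · Input – 3 million cells/mL in well · Reagent – JC-1 fluorescent substrate · Compound – single test compound dose, 6.6 µM final · Timing – 10 min exposure at 25 °C with rotation, no wash · Detection – flow cytometry of retained JC-1 fluorescence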
HMGR II inh: inhibitors of E. faecalis class II HMGR, primary screen, biochemical, Enterococcus faecalis | HMG-CoA reductase (Enterococcus faecalis, mvaE) | purified E. faecalis HMGR, NADPH absorbance 340 nm kinetic | inhibition, % at 10 µM | 190,000 compounds, 0.41% hits | AID 1066, 2008;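 active means inhibition above a set limit, the median over all tested compounds plus 3 SD, cut at about 9.5% in these data; inconclusive means no clear call, values can overlap the other calls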;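 further: enzyme runs in reverse so mevalonate oxidation gives rising NADPH absorbance; 0% = complete reaction with DMSO and 100% = background rate lacking mevalonate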
ABCB1 inh: ABCB1 efflux pump inhibitors, primary screen, cell-based, multiplex, flow cytometry, ABCG2 counter-screen; ATP-dependent translocase ABCB1 (Homo sapiens), P08183; CCRF-Adr cells, JC-1 efflux; inhibition, % at 6.6 µM; 190,000 compounds, 0.067% hits; AID 1326, 2008; in the data active means inhibition above about 40%;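 further: 0% = vehicle and 100% = reference inhibitor; higher value means more JC-1 retained so stronger ABCB1 efflux block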
HSV replic up: enhancers of HSV replication in host cells, fold increase, host cell viability; HSV replication augmentation in cells; maximum fold increase; 220,000 compounds, 0.005% hits; AID 1956, 2009; in the data active means maximum fold increase above about 1.5; inconclusive means no clear call, values can overlap the other calls; tested in PC3 cells
ABCB1 confirm: ABCB1 efflux pump inhibitors, confirmation, cell-based, single point, ABCG2 counter-screen; CCRF-Adr cells, JC-1 efflux, flow cytometry; inhibition, % at 6.6 µM; 270 compounds, 7% hits; AID 1451, 2008; shares compounds with ABCG2 block;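 active means inhibition of pump activity above 50%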;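 further: 0% = DMSO and 100% = nicardipine full pump inhibition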
ABCG2 confirm: ABCG2 efflux pump inhibitors, confirmation, single point, IgMXP3 cells, ABCB1 counter-screen paired. inhibition, % at 6.6 µM. 270 compounds, 6% hits. JC-1 efflux, flow cytometry. shares compounds with ABCG2 block;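 active means inhibition above 50%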;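 further: 0% = DMSO wells and 100% = nicardipine pump inhibitor wells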
IgMXP3 fluor: compound autofluorescence in ABCG2-expressing IgMXP3 cells, confirmation, artefact control for ABC transporter inhibitor project, cell-based, 488/530 nm, flow cytometry | shares compounds with ABCG2 block | compound autofluorescence 488/530 nm; hits give high values | fluorescence at 6.6 µM | 270 compounds, 30% hits;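 active means fluorescence in ABCG2-expressing cells above the plate's control-well mean plus 3 SD, cut at about 15 in these data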;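 further: median cell fluorescence with compound minus that of DMSO-treated control cells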
CCRF autofluor: compound autofluorescence in ABCB1-expressing CCRF-Adr cells, confirmation, artefact control for ABC transporter inhibitor project, cell-based, 488/530 nm, flow cytometry | shares compounds with ABCG2 block | compound autofluorescence 488/530 nm; hits give high values | fluorescence at 6.6 µM | 270 compounds, 30% hits;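 active means fluorescence beyond the plate control mean plus 3 SD, with a fluorescence-to-maximum score over 2, cut at about 25 in these data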
* = called active by the depositor; i = inactive; ? = inconclusive; / = not tested or not shown; + = active, no number. Sampled rows, rich in hits. Any-hit rate of the full collection: about 0.49%.

SMILES	ABCG2 block	HMGR II inh	ABCB1 inh	HSV replic up	ABCB1 confirm	ABCG2 confirm	IgMXP3 fluor	CCRF autofluor
Cc1ccc(CNC(=O)C(=O)NCC2OCCN2C(=O)c2ccc3c(c2)OCO3)cc1 (centres undefined)	7	-2	3	i	/	/	/	/
COCCn1c(C)cc(C(=O)CSc2nc(C)cc(C)c2C#N)c1C	97*	0	3	i	7	29	24*	19
Cc1c(Cl)c([N+](=O)[O-])nn1CCCC(=O)Nc1cc(Oc2ccccc2)cc([N+](=O)[O-])c1	85*	-9	2	i	18	31	-0.99	-1.8
O=C(Nc1cc(Cl)ccc1Cl)c1ccc(-c2ccccc2)cc1	1	-3	0	i	/	/	/	/
O=C(Nc1cc(C(F)(F)F)ccc1N1CCOCC1)c1ccco1	2	-1	0	/	/	/	/	/
O=c1/c(=C\c2cccnc2)sc2nc3ccccc3n12	81*	0	2	i	1	19	-1.3	-3
Cc1c(NC(=O)C(C)OC(=O)[C@@H](NC(=O)c2ccccc2)C(C)C)c(=O)n(-c2ccccc2)n1C (some centres undefined)	1	-9	0	i	/	/	/	/
CC(CC(=O)NC(C)c1ccc2c(c1)OCCO2)c1ccccc1 (centres undefined)	1	3	0	i	/	/	/	/
CCOc1ccc(C(=O)OCc2nnc(-c3cccs3)o2)cc1OC	5	-2	0	i	/	/	/	/
O=C(c1ccccc1)c1ccc(N2CCOCC2)c(NC(=O)c2ccco2)c1	81*	-2	4	i	0	47	0.46	33*
CCN1/C(=C/c2ccc3cc(C)ccc3[n+]2CC)Sc2cc(C)c(C)cc21	47	-6	5	/	/	/	/	/
COc1ccc(C(=O)Oc2cc3c4c(c2)C(C)=CC(C)(C)N4C(=O)C3=O)cc1OC	91*	-8	24	i	20	29	14	7.4
CCOc1cc(N2CCOCC2)c(OCC)cc1NC(=O)COC(=O)c1cc(C)cc(C)c1	106*	2	4	i	9	45	-2	-4.3
COc1ccc(NC(=O)CCC2CCCCC2)cc1S(=O)(=O)N1CCCCC1	81*	-1	2	i	26	9	8	11
O=C(NCc1ccccn1)Nc1ccc(Cl)c(Cl)c1	70	-1	1	i	0	23	-1.3	-2.1
CCN(CC)c1nc(-c2cccc(OC)c2O)nc2ccccc12	83*	-4	8	i	25	24	17*	108*
COc1ccc(C(=O)Cn2nnc(-c3ccccc3F)n2)cc1	2	/	0	i	/	/	/	/
O=C1c2ccccc2C(=O)N1OCc1ccccc1[N+](=O)[O-]	2	4	0	i	/	/	/	/
O=C(CNC(=O)c1ccccc1)Nc1cccc(C(F)(F)F)c1	+	-4	/	i	2	13	73*	33*
COc1ccc2nc(SCc3ccccc3C)nc(C)c2c1	90*	-9	2	i	6	45	16*	7.1
Nn1c(Cc2cccc3ccccc23)nnc1SCc1ccc(Cl)c(Cl)c1	82*	-5	66*	i	1	17	0.36	-1.9
Nn1c(Cc2cccc3ccccc23)nnc1SCc1c(Cl)cccc1Cl	2	-5	1	i	/	/	/	/
Cc1ccc(-c2nc3ccccc3c(=O)n2NC(=S)N(C)C)cc1	-10	-2	-2	i	/	/	/	/
CCOc1nc(-c2ccccc2)ccc1-c1noc(COC)n1	76	-2	1	i	-1	27	4	3.8
CCOC(=O)c1oc2ccc(CNC3CCCCC3)c(Cl)c2c1C	2	6	1	i	/	/	/	/
SMILES	ABCG2 block	HMGR II inh	ABCB1 inh	HSV replic up	ABCB1 confirm	ABCG2 confirm	IgMXP3 fluor	CCRF autofluor
COc1ccccc1C(=O)N/C(=C/c1cccc([N+](=O)[O-])c1)C(=O)Nc1cccc(C(=O)O)c1	11	-2	1	i	/	/	/	/
COc1ccccc1Nc1nc2nonc2nc1N1CCCCC1C (centres undefined)	87*	-2	12	i	19	29	30*	-0.79
COc1cccc(NC(=S)N/N=C2/CCCCc3ccccc32)c1	0	3	0	i	/	/	/	/
Clc1ccc(N=c2ssnc2Cl)cc1	-6	1	-2	i	/	/	/	/
Cc1cc(C)n2nc(N)c(N=Nc3ccc(Cl)cc3)c2n1	-5	0	-1	i	/	/	/	/
Cc1ccc(S(=O)(=O)N2CCc3ccccc3C2CN2C(=O)c3ccccc3C2=O)cc1 (centres undefined)	24	-8	3	i	/	/	/	/
Cc1sc2ncnc(NCC3COc4ccccc4O3)c2c1C (centres undefined)	82*	3	0	i	1	28	-2.1	-3
Cc1cc(N2CCCCC2)ccc1[N+](=O)[O-]	84*	-1	2	i	1	8	0.76	2.4
OCCC#Cc1ccc(CN2CCN(Cc3ccccc3)C(CCO)C2)cc1 (centres undefined)	89*	-1	14	i	3	4	4.3	13
CCOC(=O)[C@@H]1[C@H]2COc3ccccc3[C@@H]2N2C(=O)N(c3ccc(C(F)(F)F)cc3)C(=O)[C@]12C	/	/	/	i	/	/	/	/
CC[n+]1c(/C=C2\Sc3ccccc3N2C)ccc2cccc(C)c21	151*	1	30	/	-182	18	273*	535*
Cc1ccc(CNC(=O)C(=O)NCC(c2ccco2)N2CCOCC2)cc1 (centres undefined)	-3	0	0	i	/	/	/	/
COc1ccc(C(=O)Cn2nnc(-c3ccccc3NC(=O)C3CC3)n2)cc1	82*	-3	6	i	0	4	70*	8.2
COc1cccc(CNC(=O)C(=O)NCC(c2ccco2)N2CCOCC2)c1 (centres undefined)	65	-6	65*	i	0	1	-0.14	4.3
CCOC(=O)N1CCN(c2nc3ccccc3nc2C(C#N)S(=O)(=O)c2ccc(C)cc2)CC1 (centres undefined)	-1	5	0	/	/	/	/	/
CCCN1C2CCCC1CC(NC(=S)Nc1cc(C)cc(C)c1)C2 (centres undefined)	0	0	0	i	/	/	/	/
Cc1[nH]c2ccccc2c1/C=N/NC(=O)CNC(=O)c1ccc2c(c1)OCCO2	/	/	/	i	/	/	/	/
CCN(CC)c1ccc(/C=C(\C#N)C(N)=O)cc1	0	-3	0	i	/	/	/	/
